Rows were chosen to be rich in hits. Some 4.1% of all compounds tested hit in one or more screens of this group.
KCNK9 inh: human KCNK9 channel inhibition; HEK293 KCNK9, FluxOR thallium flux fluorescence; hits give low values; B-score at 10 µM; actives 1.2% (n = 310,000);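 active means ratio B-score over 3 SD below the library mean, with starting fluorescence within 5 SD of its mean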;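 further: negative B-score means less thallium flux so channel inhibition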
KCNQ1 pot: human KCNQ1 channel potentiation or activation; P51787; CHO-K1 KCNQ1, thallium flux FluxOR fluorescence; hits give high values; B-score at 10 µM; actives 0.35% (n = 310,000); AID 2648;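 active means fluorescence ratio B-score, a plate-corrected score, at least three library SD, with initial intensity B-score within 5 SD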
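Assay system: stable KCNQ1 CHO-K1 line; medium: assay buffer, equal DMSO in all wells; timing: 90 min dye loading and 20 min compound exposure, both at room temperature; technique: kinetic FluxOR thallium fluorescence, 10-s 1-Hz baseline, 110-s post-stimulus read; read-out basis: B score of baseline-normalized fluorescence ratio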
hERG rescue: compounds protecting human hERG from proarrhythmic drug block. CHO-hERG, FluxOR thallium flux, dofetilide IC70 present. AID 1511. Q12809. actives 0.51% (n = 310,000). activation (rescue from dofetilide block), less the hit threshold, % at 10 µM;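 active means activation above the mean of controls blocked by dofetilide plus 5 SD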;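 further: thallium influx through hERG after potassium depolarization seen as dye fluorescence rise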
Cl transport mod: modulates chloride dependent transport by human KCC2; Q9H2X9; KCC2 cells, thallium flux FluoZin-2 fluorescence; B-score of Tl+ flux slope (higher = more flux/activation; lower = inhibition) at 10 µM; actives 2.2% (n = 190,000);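 active means thallium flux slope and its plate-corrected score both differing from the plate sample mean at a set confidence after two filtering rounds, in either direction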;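 further: slope of fluorescence scaled to starting intensity during 10 to 20 s after thallium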
KCNK3 block: human KCNK3 channel inhibition, primary screen. O14649. CHO-KCNK3 thallium flux, FluxOR fluorescence; hits give low values. B-score at 10 µM. actives 0.84% (n = 340,000);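 active means B-score under library mean minus 4 SD, starting fluorescence ratio at most library mean plus 5 SD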;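 further: more negative B-score means stronger inhibition of thallium flux through KCNK3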
Target sequence (O14649 whole entry, looked up): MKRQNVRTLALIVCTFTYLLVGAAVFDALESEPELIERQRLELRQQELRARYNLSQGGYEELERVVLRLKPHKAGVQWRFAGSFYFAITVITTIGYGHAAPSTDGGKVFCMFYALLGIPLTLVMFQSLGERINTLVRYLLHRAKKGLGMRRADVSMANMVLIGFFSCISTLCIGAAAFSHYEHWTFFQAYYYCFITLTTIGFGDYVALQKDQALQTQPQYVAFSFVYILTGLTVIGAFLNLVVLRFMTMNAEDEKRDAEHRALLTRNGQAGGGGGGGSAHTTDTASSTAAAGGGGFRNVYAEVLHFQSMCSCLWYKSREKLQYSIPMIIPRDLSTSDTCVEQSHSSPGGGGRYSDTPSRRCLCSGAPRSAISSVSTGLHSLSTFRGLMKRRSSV
KCNQ1 inh: inhibitors of human KCNQ1 potassium channel. P51787. CHO-K1 KCNQ1, FluxOR thallium flux fluorescence; hits give high values. B-score at 10 µM. actives 1.3% (n = 310,000);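 active means compounds whose thallium flux B-score, printed positive for inhibition, exceeds three library SD while starting fluorescence stays within three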;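 further: channel opened by potassium depolarization with thallium stimulus after 20 min compound exposure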
KCNK3 inh conf: human KCNK3 channel inhibition, confirmation assay | shares compounds with KCNK3 block | CHO-KCNK3 thallium flux, FluxOR fluorescence; 0% buffer, 100% carvedilol maximal block | ratio percent of control, % at 10 µM | actives 99% (n = 2,400) | AID 651638;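 active means ratio percent of control, averaged over triplicates, above buffer control mean plus 5 SD, cut at about 64% in these data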;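 further: ratio is the fluorescence rise from min to max over baseline after thallium stimulus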
KCNK3 uninduced: activity in cells without induced KCNK3 expression; shares compounds with KCNK3 block; non-induced KCNK3 parental cells, FluxOR thallium flux; hits give low values; thallium flux ratio (lower = more inhibition) at 10 µM; actives 40% (n = 2,400); AID 651747;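 active means thallium flux ratio, averaged over three wells, more than 5 SD below the buffer control mean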;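 further: host cells are CHO cells without KCNK3 induction; ratio is peak minus trough fluorescence over baseline then normalized to buffer controls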
Starred values were filed as active, the others as inactive; i = inactive; nt = no result given.

SMILES | KCNK9 inh | KCNQ1 pot | hERG rescue | Cl transport mod | KCNK3 block | KCNQ1 inh | KCNK3 inh conf | KCNK3 uninduced
O=C(CSc1nc2ccccc2c(=O)n1-c1ccc(F)cc1)Nc1ccc(N2CCOCC2)cc1 | i | i | -3.5 | 0.0348 | i | i | nt | nt
O=C1C=C(c2ccc3ncccc3c2)C[C@@H](c2ccc3c(c2)OCO3)C1 | nt | nt | nt | nt | i | nt | nt | nt
CCOC(=O)N/N=C/c1cc(C)n(-c2ccccc2)c1C | i | i | -14.5 | 1.67 | i | i | nt | nt
Cc1cc(F)ccc1S(=O)(=O)Nc1ccc(O)c(Sc2ncn[nH]2)c1 | i | i | -2.3 | nt | i | i | nt | nt
Cc1cccc(NC(=O)NC2CCCc3ccccc32)c1 (centres undefined) | i | i | -18.2 | nt | -9.44* | i | 121.0* | 0.141*
CC(C)C(NC(=O)Cc1ccccc1)C(=O)N1CCN(c2cccc(Cl)c2)CC1 (centres undefined) | nt | nt | nt | nt | i | nt | nt | nt
FC(F)(F)c1ccccc1NC(=S)Nc1cccc(Cl)c1 | i | i | -10.5 | 2.66 | -9.64* | 8* | 93.3* | i
CCC(C)n1c(SCC(=O)N(CC)c2c(N)n(Cc3ccccc3)c(=O)[nH]c2=O)nc2ccccc2c1=O (centres undefined) | nt | nt | nt | nt | i | nt | nt | nt
Cc1cc(C)c2sc(N(CCN(C)C)C(=O)c3c(F)cccc3F)nc2c1 | i | i | -11.1 | -0.316 | -9.15* | i | 115.7* | i
COc1ccc(-c2nc3ccccn3c2CN2CCN(c3ccccc3F)CC2)cc1 | i | i | -10.2 | 0.231 | -8.78* | i | 106.3* | 0.157*
Cc1cccc(N2CCN(C(=O)COc3ccc4c(C)cc(=O)oc4c3C)CC2)c1C | i | i | -5.2 | nt | -9.01* | 7* | 81.3* | i
CCOc1ccc(NC(=S)Nc2ccc(OCC)cc2)cc1 | i | i | -20.8 | 0.443 | i | i | nt | nt
COc1ccccc1CN(C)C(=O)c1cc(-c2cccs2)nc2ccccc12 | i | i | -14.0 | nt | -12.5* | i | 119.0* | 0.136*
Cc1cccc2cc(CN(Cc3ccco3)C(=O)Nc3cccc(C#N)c3)c(Cl)nc12 | i | i | -10.8 | -0.638 | -9.3* | 6* | 122.3* | 0.139*
Cc1cc2oc(=O)cc(CN(C)Cc3ccccc3Cl)c2cc1C | i | i | -9.3 | nt | -10* | 6* | 57.0* | i
COCCn1cnnc1SCC(=O)Nc1cccc(S(=O)(=O)N(C)c2ccccc2)c1 | i | i | -7.9 | -0.78 | i | i | nt | nt
Cc1cc(NCCNC2=CC(=O)CCC2)nc2ccccc12 | i | i | -4.5 | -0.602 | i | i | nt | nt
Cc1cc(/C=N/NC(=O)C(=O)N2CCCC2)c(C)n1-c1cccc(Br)c1 | i | i | -1.8 | nt | i | i | nt | nt
CCOC(=O)[C@@H]1[C@H]2COc3ccc(Br)cc3[C@H]2N2C(=O)N(c3ccc(C(F)(F)F)cc3)C(=O)[C@]12C | nt | nt | nt | nt | i | nt | nt | nt
Cc1oc2c(O)c(O)ccc2c(=O)c1-c1cnn(-c2ccccc2)c1 | i | i | -24.2 | -0.778 | i | i | nt | nt
O=C(CS(=O)(=O)c1ccccc1)Nc1ncc([N+](=O)[O-])s1 | i | i | -8.8 | nt | i | i | nt | nt
CC(=O)Oc1ccc(C(=O)Nc2cccc(-c3nnc(-c4ccco4)o3)c2)cc1 | i | i | -12.3 | -0.919 | -9.33* | i | 85.3* | i
C/C(=N\Nc1cc(C)nc(-c2ccccc2O)n1)c1ccccc1O | i | i | -21.4 | 1.31 | -9.07* | 10* | 105.7* | i
CC1CCN(C(=S)NC(=O)c2ccc(F)cc2)CC1 | nt | nt | nt | nt | i | nt | nt | nt
Cn1c(N)c(C(=O)c2ccc(Cl)cc2)c(=O)n(C)c1=O | i | i | -4.5 | 0.678 | i | i | nt | nt
SMILES | KCNK9 inh | KCNQ1 pot | hERG rescue | Cl transport mod | KCNK3 block | KCNQ1 inh | KCNK3 inh conf | KCNK3 uninduced
COc1cc(NC(=O)CSCC(=O)Nc2cccc(C(F)(F)F)c2)c(Cl)cc1Cl | i | i | -12.0 | -0.0696 | -11* | 7* | 114.7* | i
O=C(C(=O)N1CCCc2ccccc21)c1cn(CC(=O)N2CCOCC2)c2ccccc12 | i | i | -7.7 | 1.14 | i | i | nt | nt
CC1=C(C(=O)OC(C)C)C(c2cn(-c3ccccc3)nc2-c2cccs2)NC(=O)N1 (centres undefined) | i | i | -7.6 | 0.00226 | -9.45* | i | 87.0* | i
COc1ccccc1NC(=O)C(C)OC(=O)CCCc1c[nH]c2ccccc12 (centres undefined) | -7.25* | i | -13.8 | nt | -10.3* | i | 104.3* | i
COc1ccc2c(c1)c(CC(=O)NCc1cc([N+](=O)[O-])ccc1O)c(C)n2C(=O)c1ccc(Cl)cc1 | i | i | -23.1 | nt | -12.8* | 11* | 134.7* | 0.113*
CCN(CC)c1ccc(NC(=O)c2ccc3c(c2)OCO3)c(C)c1 | i | i | -2.7 | nt | i | i | nt | nt
COc1ccc(-c2csc(/C(C#N)=C\c3ccc(O)c([N+](=O)[O-])c3)n2)cc1OC | i | i | -29.3 | -1.34 | -10.5* | i | 116.3* | 0.138*
CCC1Cc2c(nc(N)c3c(N)nc(N4CCCCC4)c(C#N)c23)O1 (centres undefined) | i | i | -2.8 | -1.74 | -9.56* | i | 96.7* | i
CC(=O)Oc1ccc(-c2cccc(C(=O)OCC(=O)Nc3ccccc3Oc3ccccc3)c2)cc1 | i | i | -14.4 | 0.998 | i | i | nt | nt
Cc1cccc(N2C(=O)C(Cc3ccccc3)NC2=S)c1 (centres undefined) | i | i | -6.3 | 1.3 | i | i | nt | nt
Cc1ccc(Nc2c(-c3ccccc3O)nc3cnccn23)cc1 | i | i | -11.8 | -0.411 | -9.18* | i | 115.3* | 0.126*
Cc1ccc(NC(=O)CN2C(=O)NC(C)(c3ccccc3)C2=O)c(C)c1 (centres undefined) | i | i | -1.3 | nt | -10.6* | i | 85.3* | i
